CHO parental Ca: ATP-evoked calcium signal inhibitors, parental CHO, primary screen, counter-screen for OX1R antagonist project, cell-based, fluorescence, Fluo-8 calcium dye; parental CHO-K1, ATP-induced calcium, Fluo-8 fluorescence; inhibition, % at 5.6 µM; 0.63% of 330,000 active; AID 463079, 2010;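 active = inhibition above that plate's mean sample inhibition plus 3 SD, cut at about 26% in these data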;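 also: 0% = ATP-challenged DMSO wells and 100% = DMSO wells without ATP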
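test system = CHO parental line | reagent = ATP stimulus | measured by = intracellular calcium via Fluo-8 no-wash fluorescent dye | control set = ATP and no-ATP DMSO wells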
OX1R antag-1: antagonists of human orexin 1 receptor (OX1R); AID 485270, 2010; OX1R-expressing cells, FRET antagonist read-out; inhibition, % at 6.6 µM; 1.8% of 330,000 active; in the data active = inhibition mostly above about 38%, no sharp cut-off; inactive = mostly below about 40%;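 also: 0% = agonist challenge alone and 100% = reference antagonist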
Target sequence (O43613 whole entry, looked up): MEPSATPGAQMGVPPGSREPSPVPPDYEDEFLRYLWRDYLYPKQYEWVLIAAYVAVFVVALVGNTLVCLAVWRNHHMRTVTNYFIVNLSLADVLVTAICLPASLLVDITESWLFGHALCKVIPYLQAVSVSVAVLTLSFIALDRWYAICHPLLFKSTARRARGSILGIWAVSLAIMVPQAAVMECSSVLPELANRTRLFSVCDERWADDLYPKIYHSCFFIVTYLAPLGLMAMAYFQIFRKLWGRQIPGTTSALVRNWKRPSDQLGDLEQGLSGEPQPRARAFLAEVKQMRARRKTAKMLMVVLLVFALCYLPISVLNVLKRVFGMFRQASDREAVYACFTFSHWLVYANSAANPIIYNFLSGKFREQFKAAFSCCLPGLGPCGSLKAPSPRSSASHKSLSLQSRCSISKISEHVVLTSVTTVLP
OXTR agonist: human OXTR agonists, primary screen, fluorescence, CHO-OTR cells, Fluo-8 calcium. AID 2435, 2010. Oxytocin receptor (Homo sapiens), P30559. 0.32% of 320,000 active. Fluo-8 calcium fluorescence; normalized: DMSO 0%, oxytocin 100%. activation, % at 3 µM;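 active = activation above the mean of all tested compounds plus 3 SD, cutoff set per screening run, cut at about 20% in these data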;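 also: peak over basal fluorescence ratio from a 100 s FLIPR kinetic read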
OX1R antag-2: OX1R (HCRTR1) antagonists, primary screen, fluorescence, CHO/OX1R cells, Fluo-8 calcium, orexin A; Orexin/Hypocretin receptor type 1 (Homo sapiens), O43613; Fluo-8 calcium fluorescence; inhibition, % at 5 µM; 0.43% of 330,000 active; AID 434989, 2010;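 active = inhibition above its plate's threshold, mean inhibition of all tested compounds on the plate plus 3 SD, cut at about 37% in these data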;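 also: 0% = orexin A challenge wells and 100% = SB-334867-A antagonist wells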
V1aR counter: agonists of human V1a receptor, primary screen, counter-screen for OXTR agonist project, fluorescence, CHO-V1R cells; activation, % at 3 µM; Fluo-8 calcium fluorescence, agonist mode; 0% DMSO, 100% 3 nM vasopressin; Vasopressin V1a receptor (Homo sapiens), P37288; 0.25% of 320,000 active; AID 2797, 2010;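 active = activation above the mean activation of all tested compounds plus 3 SD, per screening run, cut at about 20% in these data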;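 also: signal is peak over basal fluorescence ratio across a 100 second FLIPR read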
OXTR potentiate: human OXTR potentiators, primary screen, fluorescence, CHO-OTR cells, Fluo-8 calcium. activation, % at 3 µM. 0.061% of 320,000 active. AID 2445, 2010. Fluo-8 calcium fluorescence, potentiator mode; 0% = oxytocin EC15, 100% = EC100. Oxytocin receptor (Homo sapiens), P30559;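 active = activation above that plate's cutoff, the mean activation of tested compounds plus 3 SD, cut at about 6.6% in these data, passing the limit was not always enough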;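 also: 100% uses oxytocin at 75 nM as the full agonist control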
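Assay system: CHO cell line stably expressing human OTR. Reagent: EC15 oxytocin agonist. Dosing: single dose, 3.0 µM nominal final compound concentration. Timing: compound 6 min at room temperature before oxytocin, 100 s read. Signal: kinetic Fluo-8 calcium fluorescence. Controls: oxytocin EC15 low and EC100 high.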
OX1R Ca confirm: OX1R (HCRTR1) antagonists, confirmation, fluorescence, CHO/OX1R cells, Fluo-8 calcium, orexin A; shares compounds with OX1R antag-2; orexin A calcium Fluo-8 fluorescence; inhibition, % at 5 µM; 38% of 1,100 active; AID 492963, 2010; in the data active = inhibition above about 29%;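 also: 0% = agonist challenge alone and 100% = reference antagonist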
CHO Ca counter: ATP-evoked calcium inhibition in parental CHO, counter-screen for OX1R antagonist project, cell-based, fluorescence, CHO-K1, triplicate; shares compounds with OX1R antag-2; inhibition, % at 5.6 µM; ATP-induced calcium, Fluo-8 fluorescence; 9.3% of 1,100 active;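 active = inhibition above a per-plate limit, the mean inhibition of that plate's test compounds plus 3 SD, cut at about 25% in these data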;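 also: 0% = ATP challenge with DMSO and 100% = DMSO without ATP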
OX1R HTRF confirm: OX1R (HCRTR1) antagonists, confirmation, cell-based, HTRF; inhibition, % at 6.6 µM; 49% of 1,800 active; OX1R-expressing cells, HTRF antagonist assay; shares compounds with OX1R antag-1; in the data active = inhibition above about 55%;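 also: CHO cells expressing OX1R stimulated with orexin A at about EC80; 0% = agonist challenge alone and 100% = reference antagonist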
CHO-K1 HTRF: signal inhibition in parental CHO-K1 cells, counter-screen for OX1R antagonist project, cell-based, HTRF; shares compounds with OX1R antag-1; HTRF counterscreen; inhibition, % at 6.6 µM; 48% of 1,800 active; in the data active = inhibition above about 17%;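 also: 0% = agonist challenge with vehicle and 100% = vehicle alone without agonist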
* hit, by the source's call; · = not tested or not shown. Rows were chosen to be rich in hits. Some 2.7% of all compounds tested hit in one or more screens of this group.

SMILES	CHO parental Ca	OX1R antag-1	OXTR agonist	OX1R antag-2	V1aR counter	OXTR potentiate	OX1R Ca confirm	CHO Ca counter	others
O=C(O)Cn1ccc2cc(S(=O)(=O)N3CCCCCC3)ccc21	-1.3	4.8	-0.3	-7.4	0.0	-6.9	·	·
Cc1csc(-c2coc3cc(O)cc(C)c3c2=O)n1	-4.4	93.6*	4.0	60.1*	1.9	-5.6	24.9	4.4	OX1R HTRF confirm=91.3*;CHO-K1 HTRF=7.1
COC(=O)C1=C(C)N(Cc2ccccc2)C(=NCC(C)C)N[C@H]1c1cccc(C(F)(F)F)c1	9.3	6.0	14.1	15.7	3.3	-10.0	·	·
CC(C)(C)OC(=O)C[C@H]1C/C=C\C[C@@H](CC(=O)N(CCO)Cc2ccccc2)C(=O)N[C@@H](Cc2ccccc2)COC1=O	-14.7	9.2	-2.0	-21.2	-0.1	-5.2	·	·
Cn1cccc1/C=C1\SC(=Nc2ccc(O)cc2)NC1=O	-22.5	15.4	-0.9	-12.9	-0.1	-17.9	·	·
NC(=O)c1ccc(N2CCN(c3ccccc3F)CC2)c([N+](=O)[O-])c1	19.7	28.1	9.0	24.2	8.3	-12.5	6.7	21.8
COCc1c(C(=O)NCCc2ccc(OC(F)F)cc2)oc2ccccc12	-11.0	10.0	-2.2	-9.8	-1.6	-4.8	·	·
Cc1ccc(OCCC(=O)N(CCC(C)C)c2c(N)n(Cc3ccccc3)c(=O)[nH]c2=O)cc1	-13.1	26.3	-0.9	37.3	-0.6	-0.5	-4.9	-11.0
Cc1cc(Cl)ccc1NC(=S)NCc1ccc(Cl)cc1	10.8	40.1	10.1	28.1	10.4	-20.3	-4.5	4.5
CCCC(=O)Nc1cccc(-c2nc3ccccc3o2)c1	-15.8	56.6	4.4	-21.1	2.5	-6.7	·	·
COc1ccc(CC(=O)NCc2nn(-c3ccccc3)nc2C)cc1OC	-26.4	12.9	-1.4	-29.6	-1.0	7.3	·	·
c1coc(CNc2nc3nonc3nc2NCc2ccco2)c1	25.5	73.1*	11.3	35.4	14.8	-21.6	-2.5	-6.7	OX1R HTRF confirm=28.0;CHO-K1 HTRF=-15.0
Cc1ccc(C(=O)NC2CCCC2)s1	-2.0	-1.8	-0.1	-3.0	-0.4	1.1	·	·
O=C1Nc2ccc(S(=O)(=O)NCCC3=CCCCC3)c3cccc1c23	18.8	60.5	4.7	34.3	7.5	-27.8	-1.7	0.9
Cc1ccc2c(CN3CCN(Cc4ccc5c(c4)OCO5)CC3)cc(=O)oc2c1C	-20.2	15.8	-0.3	-18.0	0.9	-5.6	·	·
O=C(/C=C/c1ccccc1)Nc1cccnc1	0.0	13.4	-1.3	10.2	-0.2	-1.1	·	·
Cc1cccc(NC(=O)[C@@H]2CCCN2S(=O)(=O)c2ccc(Cl)cc2)c1	-22.0	90.7*	-1.9	73.6*	-1.0	0.3	54.7*	-27.0	OX1R HTRF confirm=88.7*;CHO-K1 HTRF=4.0
CC(C)(C)c1ccccc1OCC(=O)Nc1ccccc1C(=O)NCc1cccnc1	15.7	28.5	1.1	42.5*	3.8	-12.8	8.2	-14.7
Nc1c(C(O)(C(F)(F)F)C(F)(F)F)cc(C(O)(C(F)(F)F)C(F)(F)F)c2ccccc12	6.6	25.3	7.8	27.9	2.0	-15.0	-6.4	-0.8
NS(=O)(=O)c1ccc(N2CCN(CCOc3ccc(Cl)cc3)CC2)nc1	19.8	11.4	7.3	4.4	11.1	-11.3	·	·
COc1ccc(NC(=O)C(=O)Nc2cccc3cccnc23)cc1OC	-4.1	81.0*	-0.5	53.3*	0.2	-3.8	61.3*	-3.9	OX1R HTRF confirm=92.6*;CHO-K1 HTRF=13.2
O=C(CN(Cc1ccccc1)C(=O)CCl)c1cccc(Br)c1	-15.7	22.8	0.8	-12.3	1.0	-7.9	·	·
O=C(CN1C(=O)NC2(CCCCCC2)C1=O)c1ccc(Cl)s1	-17.7	10.8	0.5	-26.3	0.9	-2.8	·	·
N#CCC(=O)Nc1ccc(C(=O)Nc2ccc3c(c2)OCO3)cc1	-12.4	67.3*	1.3	67.0*	0.3	-3.3	15.5	2.8	OX1R HTRF confirm=30.7;CHO-K1 HTRF=4.3
CCOC(=O)C1=C(COC(=O)c2cc(Br)c(Br)s2)NC(=O)NC1C (configuration not stated)	-22.8	49.3*	-0.7	31.6	1.3	7.4	18.9	-7.9	OX1R HTRF confirm=30.6;CHO-K1 HTRF=7.4
Nc1nnc(SCc2nc3scc(-c4ccccc4)c3c(=O)[nH]2)s1	7.8	11.1	1.2	26.5	6.3	-20.1	10.0	22.2
Cc1cc(C)cc(CSCC(=O)N/N=C/c2ccc(OCC(=O)NCc3ccco3)cc2)c1	-19.6	58.5*	0.3	50.3*	3.0	-6.4	31.8*	-2.0	OX1R HTRF confirm=53.8;CHO-K1 HTRF=6.8
Cn1c(C(=O)N2CCN(c3nc4ccccc4s3)CC2)cc2sccc21	-12.2	22.5	4.3	-10.4	6.7	-4.8	·	·
NC(=O)C1CN(C(=O)c2cccc(S(=O)(=O)N3CCc4ccccc43)c2)c2ccccc2O1 (configuration not stated)	-12.1	69.0*	1.2	51.9*	5.4	-5.9	37.4*	-16.4	OX1R HTRF confirm=67.0*;CHO-K1 HTRF=-2.6
